Measured values from ChEMBL document CHEMBL4118202, “Chiral analogues of (+)-cyclazosin as potent α1B-adrenoceptor selective antagonist” (Bioorg Med Chem, 2018).

How the values were obtained:
[1] = target: T1, Alpha-1B adrenergic receptor (Homo sapiens, UniProt P35368); assay: Displacement of [3H]prazosin from human alpha1B adrenergic receptor expressed in CHO cell membranes after 30 mins by rapid filtration method
T1 sequence (P35368 whole entry): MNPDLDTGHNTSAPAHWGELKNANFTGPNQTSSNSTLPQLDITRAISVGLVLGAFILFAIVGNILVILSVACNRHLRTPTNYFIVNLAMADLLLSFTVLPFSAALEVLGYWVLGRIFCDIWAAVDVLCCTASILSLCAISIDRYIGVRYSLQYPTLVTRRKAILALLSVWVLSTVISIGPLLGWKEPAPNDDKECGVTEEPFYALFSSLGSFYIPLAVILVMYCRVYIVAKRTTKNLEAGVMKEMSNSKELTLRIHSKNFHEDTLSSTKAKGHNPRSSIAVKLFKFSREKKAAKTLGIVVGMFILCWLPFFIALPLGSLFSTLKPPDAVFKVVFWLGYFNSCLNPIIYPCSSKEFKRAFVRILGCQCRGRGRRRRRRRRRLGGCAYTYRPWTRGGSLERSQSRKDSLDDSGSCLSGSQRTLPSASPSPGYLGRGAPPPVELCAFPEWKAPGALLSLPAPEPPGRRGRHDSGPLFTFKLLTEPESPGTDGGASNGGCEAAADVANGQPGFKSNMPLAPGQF
In short: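 Membranes (30 μg protein) from CHO cells stably transfected with the human α1a, α1b or α1d receptor. Incubated 30 min at 25 °C in 50 mM Tris-HCl pH 7.4 with 0.1–0.4 nM [3H]prazosin and competitor 1 pM–10 μM. Nonspecific binding defined by 10 μM phentolamine. Stopped by rapid filtration through PEI-treated filters. IC50 converted to Ki by Cheng-Prusoff; pKi from 2–3 experiments in triplicate.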

[2] = species: Homo sapiens; assay: Selectivity ratio of compound effect for displacement of [3H]prazosin from human alpha1D adrenergic receptor expressed in CHO cell membranes to compound effect for displacement of [3H]prazosin from human alpha1A adrenergic receptor expressed in CHO cell membranes
In short: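 Ratio taken as the antilog of the difference between pKi values from [3H]prazosin displacement at human α1 subtypes expressed in CHO membranes.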

[3] = target: T2, Alpha-1A adrenergic receptor (Rattus norvegicus, UniProt P43140); assay: Antagonist activity at alpha1A adrenergic receptor in Wistar rat prostatic rat vas deferens assessed as inhibition of noradrenaline-induced contraction preincubated for 30 mins followed by noradrenaline addition measured after 45 mins in presence of cocaine hydrochloride; type: functional; conditions: read-out: pA2 (converted)
T2 sequence (P43140 whole entry): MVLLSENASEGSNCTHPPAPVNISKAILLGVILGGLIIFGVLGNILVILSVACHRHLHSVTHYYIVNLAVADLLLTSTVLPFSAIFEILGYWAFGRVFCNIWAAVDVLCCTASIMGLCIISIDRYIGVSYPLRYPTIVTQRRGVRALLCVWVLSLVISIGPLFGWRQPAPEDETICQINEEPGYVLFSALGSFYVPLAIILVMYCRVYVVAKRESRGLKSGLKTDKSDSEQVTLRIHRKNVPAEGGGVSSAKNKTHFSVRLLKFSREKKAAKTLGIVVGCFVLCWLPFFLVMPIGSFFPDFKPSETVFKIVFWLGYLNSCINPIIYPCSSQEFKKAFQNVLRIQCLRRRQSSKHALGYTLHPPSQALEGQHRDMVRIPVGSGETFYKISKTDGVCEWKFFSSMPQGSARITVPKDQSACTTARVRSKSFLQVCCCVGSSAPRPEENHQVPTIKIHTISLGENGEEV
In short: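 Prostatic rat vas deferens, 2 cm portions, held at 0.35 g in Tyrode (pH 7.4, 37 °C, 95% O2/5% CO2). Cocaine 10 μM added 20 min before the agonist. Tissue equilibrated 45 min and primed twice with 10 μM noradrenaline. Isotonic cumulative noradrenaline curves were run before and after 30 min antagonist. pA2 came from Schild plots (≥3 concentrations); otherwise pKB (van Rossum). n ≥ 4.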

[4] = target: T3, Alpha-1D adrenergic receptor (Rattus norvegicus, UniProt P23944); assay: Antagonist activity at alpha1D adrenergic receptor in Wistar rat thoracic aorta assessed as inhibition of noradrenaline-induced contraction measured after 30 mins in presence of cocaine hydrochloride and beta-adrenoceptor blocker propranolol hydrochloride; type: functional; conditions: read-out: pA2 (converted)
T3 sequence (P23944 whole entry): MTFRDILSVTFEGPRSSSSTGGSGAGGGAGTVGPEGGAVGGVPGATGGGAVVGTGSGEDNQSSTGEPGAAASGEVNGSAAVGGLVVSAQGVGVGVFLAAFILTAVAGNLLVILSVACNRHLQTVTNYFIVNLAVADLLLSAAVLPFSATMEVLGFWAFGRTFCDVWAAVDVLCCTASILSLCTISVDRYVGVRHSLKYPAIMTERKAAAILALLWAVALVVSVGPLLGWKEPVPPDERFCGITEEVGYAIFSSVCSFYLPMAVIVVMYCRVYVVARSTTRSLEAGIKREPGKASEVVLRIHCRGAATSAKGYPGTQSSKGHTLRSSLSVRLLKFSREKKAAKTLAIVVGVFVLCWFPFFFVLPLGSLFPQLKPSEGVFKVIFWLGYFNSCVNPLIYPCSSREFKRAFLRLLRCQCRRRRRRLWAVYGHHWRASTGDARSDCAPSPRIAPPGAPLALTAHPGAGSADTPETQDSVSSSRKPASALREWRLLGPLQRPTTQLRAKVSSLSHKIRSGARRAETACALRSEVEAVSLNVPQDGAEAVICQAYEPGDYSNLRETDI
In short: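 Helical thoracic aorta strips, endothelium removed (checked by loss of acetylcholine relaxation), in Krebs at 1 g, equilibrated ≥2 h. Isometric cumulative noradrenaline curves at 1 h intervals; the second served as control, the third followed 30 min antagonist.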

[5] = target: T4, Alpha-1B adrenergic receptor (Rattus norvegicus, UniProt P15823); assay: Antagonist activity at alpha1B adrenergic receptor in Wistar rat spleen assessed as inhibition of phenylephrine-induced contraction incubated for 30 mins in presence of beta-adrenoceptor blocker propranolol hydrochloride; type: functional; conditions: read-out: pA2 (converted)
T4 sequence (P15823 whole entry): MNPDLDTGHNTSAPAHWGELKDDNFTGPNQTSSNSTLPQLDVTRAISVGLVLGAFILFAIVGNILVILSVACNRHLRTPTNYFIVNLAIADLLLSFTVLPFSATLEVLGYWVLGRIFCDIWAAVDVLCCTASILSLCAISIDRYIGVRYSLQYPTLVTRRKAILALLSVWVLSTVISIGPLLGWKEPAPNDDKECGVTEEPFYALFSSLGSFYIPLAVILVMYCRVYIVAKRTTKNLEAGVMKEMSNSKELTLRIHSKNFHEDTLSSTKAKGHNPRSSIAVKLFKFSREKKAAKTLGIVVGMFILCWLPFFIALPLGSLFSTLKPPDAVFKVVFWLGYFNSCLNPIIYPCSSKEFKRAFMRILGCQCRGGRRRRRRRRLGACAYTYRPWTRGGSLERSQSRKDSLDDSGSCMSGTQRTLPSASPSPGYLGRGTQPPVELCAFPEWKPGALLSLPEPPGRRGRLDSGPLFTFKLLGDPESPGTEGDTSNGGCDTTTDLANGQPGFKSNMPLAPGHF
In short: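 Spleen bisected longitudinally into strips in Krebs with propranolol 4 μM, held at 1 g and equilibrated 2 h. Two isometric cumulative phenylephrine curves, each followed by 30 min washing. Third curve after 30 min vehicle or antagonist. Potency as pA2 (Schild) or pKB at one concentration (van Rossum). Responses as % of control maximum; n ≥ 4.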

Row | SMILES | Ki [1] | Kb [3] | Kb [4] | Kb [5] | Selectivity ratio [2]
1 | COc1cc2nc(N3CCN(C(C)=O)[C@H]4CCCC[C@H]43)nc(N)c2cc1OC | 9.12 nM | 3020 nM | 1700 nM | 3.02 nM | 2
2 | COc1cc2nc(N3CCN(C(=O)C(C)(C)C)[C@H]4CCCC[C@H]43)nc(N)c2cc1OC | 0.776 nM | – | 141 nM | – | 1
3 | COc1cc2nc(N3CCN(C(=O)Cc4ccc5ccccc5c4)[C@H]4CCCC[C@H]43)nc(N)c2cc1OC | 1.17 nM | – | 135 nM | – | 8
4 | CCCCCC(=O)N1CCN(c2nc(N)c3cc(OC)c(OC)cc3n2)[C@@H]2CCCC[C@@H]21 | 0.912 nM | – | 155 nM | – | 2
5 | COc1cc2nc(N3CCN(C(C)=O)[C@@H]4CCCC[C@@H]43)nc(N)c2cc1OC | 0.741 nM | 44.7 nM | 2.19 nM | 0.617 nM | 60
6 | COc1cc2nc(N3CCN(C(=O)C4COc5ccccc5O4)[C@H]4CCCC[C@H]43)nc(N)c2cc1OC (single isomer, unassigned; (-)) [CYCLODOXAZOSIN] | – | 200 nM | – | – | –

More lines, in order of falling Ki [1], values ahead:

Row | Ki [1] | Kb [3] | Kb [4] | Kb [5] | SMILES | Selectivity ratio [2]
7 | 0.38 nM | 776 nM | 240 nM | – | COc1cc2nc(N3CCN(C(=O)OCc4ccccc4)[C@H]4CCCC[C@H]43)nc(N)c2cc1OC | 1
8 | 0.302 nM | – | – | – | CCCN(CCC)c1nc(N2CCN(C(=O)c3ccco3)[C@H]3CCCC[C@H]32)nc2cc(OC)c(OC)cc12 | 4
9 | 0.191 nM | 16.2 nM | 0.525 nM | 1.82 nM | COc1cc2nc(N3CCN(C(=O)OCc4ccccc4)[C@@H]4CCCC[C@@H]43)nc(N)c2cc1OC | 13
10 | 0.151 nM | 151 nM | 58.9 nM | 191 nM | COc1cc2nc(N3CCN(C(=O)COc4c(OC)cccc4C(C)C)[C@H]4CCCC[C@H]43)nc(N)c2cc1OC | 2
11 | 0.129 nM | – | 58.9 nM | – | CCCN(CCC)c1nc(N2CCN(C(=O)c3ccco3)[C@@H]3CCCC[C@@H]32)nc2cc(OC)c(OC)cc12 | 29
